# ADAM10 inh: ADAM10 inhibition, QFRET primary screen; 0.62% of 370,000 active; O14672; inhibition, % at 7 µM; recombinant ADAM10, EDANS/DABCYL FRET peptide cleavage, 3 h;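 active = inhibition above a per-campaign cutoff equal to the mean of compounds falling between control-based bounds plus 3 SD, cut at about 20% in these data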;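 note: 0% = DMSO wells while the 100% control is not disclosed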
# FAS TE block: FAS thioesterase (human) inhibition | P49327 | recombinant FAS-TE, OMFH fluorogenic substrate, fluorescence endpoint | inhibition, % at 15 µM | 0.67% of 360,000 active;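 active = compounds whose normalised, plate-corrected inhibition of enzyme fluorescence in the single-dose primary screen is 50% or more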;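 note: 0% = DMSO with enzyme and 100% = substrate without enzyme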
# CendR NRP1 mod: modulators of CendR peptide binding to human neuropilin-1; inhibition, % at 25 µM; 0.85% of 360,000 active; O14786; FAM-RPARPAR peptide binding to NRP-1, fluorescence polarization;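 active = inhibition or corrected inhibition above about 18%, plus a signal ratio from 0.5 to 1.5, limit read from the data, passing the limit was not always enough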
# CaV13 FRET inh: Disruptors of the CACNA1D IQ motif to Ca2+-dependent inactivation inhibitor domain association, primary screening, Förster resonance energy transfer in intact living … | HEK cells, CFP/YFP FRET ICDI-IQ, plate reader, 10 min; percent FRET-ratio fall versus neutral wells | inhibition, % at 12.3 µM | 0.098% of 340,000 active;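 active = mean replicate inhibition of at least 30% and at least 1% of replicates passing that level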;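 note: 0% = median of the neutral control wells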
# Arr AP2 block: human beta-arrestin and AP2 interaction inhibition | FITC-arrestin peptide / GST-AP2 beads, flow cytometry; AP2 beta2 appendage carries R879A mutation | inhibition, % at 10 µM | 0.31% of 340,000 active | AID 504490;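 active = inhibition above a set limit, near 3 SD of compounds lacking own fluorescence, cut at about 54% in these data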;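 note: plate controls were DMSO wells for no effect and 5 µM unlabelled arrestin peptide for full effect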
#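 System: GST-AP2 R879A bound to glutathione beads, E. coli-expressed. Also added: 50 nM FITC-arrestin peptide. Schedule: compound with beads 12 min RT, then probe 1 h RT. Signal: bead flow cytometry, FITC channel. Read-out basis: percent response.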
# ADAM17 inh: ADAM17 inhibition, QFRET primary screen. recombinant ADAM17, EDANS/DABCYL FRET peptide cleavage. inhibition, % at 6.95 µM. P78536. 0.83% of 370,000 active. AID 720648;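 active = inhibition above the mean of compounds lying between control limits plus 3 SD, set per campaign, cut at about 8.5% in these data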;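 note: 0% = DMSO-only wells as the low control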
# Target sequence (P78536 215-824 limits assumed): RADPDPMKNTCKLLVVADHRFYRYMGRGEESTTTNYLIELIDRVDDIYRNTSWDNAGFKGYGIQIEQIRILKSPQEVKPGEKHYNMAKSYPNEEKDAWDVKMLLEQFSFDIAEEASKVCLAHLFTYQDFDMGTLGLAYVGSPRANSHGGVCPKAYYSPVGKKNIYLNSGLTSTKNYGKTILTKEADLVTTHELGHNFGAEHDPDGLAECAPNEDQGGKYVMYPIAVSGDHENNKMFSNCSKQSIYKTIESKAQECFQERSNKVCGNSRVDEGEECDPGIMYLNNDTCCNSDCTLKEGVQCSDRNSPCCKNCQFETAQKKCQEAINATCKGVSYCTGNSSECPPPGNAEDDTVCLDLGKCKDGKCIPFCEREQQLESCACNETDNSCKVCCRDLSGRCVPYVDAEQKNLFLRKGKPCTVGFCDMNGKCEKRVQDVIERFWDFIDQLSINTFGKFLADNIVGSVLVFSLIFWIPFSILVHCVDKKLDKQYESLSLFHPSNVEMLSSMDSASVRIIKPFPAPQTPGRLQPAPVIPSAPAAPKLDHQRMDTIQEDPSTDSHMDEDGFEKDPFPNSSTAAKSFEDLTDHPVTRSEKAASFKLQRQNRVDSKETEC
# FAS-TE inh conf: confirmation of human fatty acid synthase thioesterase inhibitors | shares compounds with FAS TE block | recombinant FAS-TE, OMFH fluorogenic substrate, fluorescence | inhibition, % at 15 µM | 45% of 2,300 active | AID 624325;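 active = compounds inhibiting the enzyme by at least 50% at 15 µM in any one of the replicates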;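 note: 0% = enzyme with DMSO only and 100% = wells lacking enzyme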
# The depositor's hits bear a star; nt = no result shown. Rows were chosen to be rich in hits. Some 2.9% of all compounds tested hit in one or more screens of this group.
SMILES,ADAM10 inh,FAS TE block,CendR NRP1 mod,CaV13 FRET inh,Arr AP2 block,ADAM17 inh,FAS-TE inh conf
O=C(Nc1ccc(F)cc1)C(c1ccccc1)N1CCN(S(=O)(=O)c2ccc3ccccc3c2)CC1 (centres undefined),19.6,85.7*,-9.2,-4.0,16.8,5.2,18.2
O=C(CCCOc1ccc(Cl)cc1Cl)N1CCCc2ccccc21,13.3,22.0,6.0,-5.0,11.2,4.8,nt
COC(=O)[C@H](C(C)C)N1CCc2nnn(CC3CCCCC3)c2-c2ccccc2S1(=O)=O,6.9,nt,nt,nt,nt,2.5,nt
CC1(C)N=C(c2ccccc2)C(c2ccccc2)=N1,-3.2,-2.0,9.6,-5.9,6.0,-4.1,nt
O=[N+]([O-])c1ccc(Sc2nc3ccccc3o2)c([N+](=O)[O-])c1,8.3,50.3*,-0.2,-7.6,2.3,-3.3,49.5*
ON=C1C2CC=C(c3ccccc3)C1CCC2 (centres undefined),-5.4,0.4,-2.7,-7.0,-1.6,-1.5,nt
Cn1cnnc1Sc1cc(N2CCN(S(=O)(=O)c3ccc(Cl)c(Cl)c3)CC2)ccc1[N+](=O)[O-],8.4,18.3,-5.1,nt,-25.2,-4.2,nt
O=C(CSc1ccc([N+](=O)[O-])cc1)NCC1CCCCC1,-1.5,55.2*,25.7*,4.2,-6.1,1.0,61.9*
CCn1c2ccccc2c2cc(NC(=O)c3ccc(C)c([N+](=O)[O-])c3)ccc21,8.5,52.2*,-5.2,-5.5,11.4,2.1,-1.9
O=C(/C=C/c1cccc([N+](=O)[O-])c1)NCc1ccc2c(c1)OCO2,1.0,67.5*,-2.9,-4.5,3.4,1.2,82.3*
CCOC(=O)c1cc(-c2ccccc2)sc1NC(=O)C(C)N1C(=O)c2ccccc2C1=O (centres undefined),3.7,56.6*,11.4,-18.6,6.8,-4.6,-1.6
COc1ccccc1NS(=O)(=O)c1cccc(C(=O)N/N=C/c2c(C)nn(-c3ccccc3)c2N2CCCC2)c1,11.3,61.7*,-3.6,-4.5,31.4,7.1,15.1
CSc1nnc(N2C(=O)C(O)=C(C(=O)c3ccco3)C2c2cccc(Cl)c2)s1 (centres undefined),5.6,-21.7,-36.9,-20.2,8.1,0.3,nt
N#Cc1cc2nc(O)c(O)nc2cc1[N+](=O)[O-],-1.3,51.7*,-11.2,-4.7,9.4,2.0,55.6*
COC(=O)c1cc(C(=O)Nc2nnc(C3CC3)s2)cc([N+](=O)[O-])c1,-5.8,51.3*,-0.4,-5.0,-9.8,-3.1,60.0*
c1ccc2c(c1)OCc1nccn1-2,-11.8,nt,nt,-1.8,nt,-0.6,nt
COc1cc(/C=C/C(=O)OCC(=O)Nc2sc3c(c2C#N)CCC(C)C3)ccc1OCC#N (centres undefined),-6.5,64.5*,0.7,-2.6,-10.8,-1.8,17.4
CC[C@@]12C(=O)N(c3cccc(F)c3)C(=O)N1[C@H](c1ccc(Cl)cc1)[C@@H]1C(=O)N(C3CCCCC3)C(=O)[C@@H]12,5.9,66.6*,-4.9,-5.1,2.1,3.9,22.1
COCCn1c(=NC(=O)c2ccc(S(=O)(=O)N3CCCc4ccccc43)cc2)sc2cc(S(C)(=O)=O)ccc21,-7.8,83.5*,-8.3,-6.0,-3.6,-4.1,32.0*
COCCNC(=S)N(C)[C@H]1C[C@H]2c3[nH]c4cccc(-c5ccccc5)c4c3CCN2C(=O)[C@H]1[C@H](C)O,-302.8,nt,nt,-3.6,nt,-77.0,nt
COCCn1c(SCc2cccc([N+](=O)[O-])c2)nc2ccccc2c1=O,5.2,51.4*,3.5,-3.5,14.4,1.0,11.6
CCOc1ccc(C2CC=C(C(C)=O)CN2S(=O)(=O)c2ccc(C)cc2)cc1 (centres undefined),-7.4,18.8,-1.6,-3.5,nt,-3.0,nt
Cn1cnnc1Sc1cc(N2CCN(S(=O)(=O)c3ccc4ccccc4c3)CC2)ccc1[N+](=O)[O-],7.0,63.5*,2.0,-8.5,6.1,4.4,-4.1
C[C@@H]1[C@H]2[C@@H](O[C@@H]3O[C@H](CO)[C@@H](O)[C@H](O)[C@H]3O)OC=C(C(=O)O)[C@H]2C[C@@H]1O,-13.0,-5.0,3.9,nt,-7.6,-0.7,nt
N/C(=N\OC(=O)CCCc1ccccc1)c1cccc([N+](=O)[O-])c1,8.6,50.4*,-4.4,-2.4,-13.2,0.6,62.7*
SMILES,ADAM10 inh,FAS TE block,CendR NRP1 mod,CaV13 FRET inh,Arr AP2 block,ADAM17 inh,FAS-TE inh conf
CCN1CCN(c2nc(-c3ccccc3)nc3ccccc23)CC1,-6.2,-5.5,-12.1,-4.7,-4.0,-0.2,nt
O=C(NCc1ccccc1)c1onc(CSc2ccc(Cl)cc2)c1C(=O)NCC1CC1,11.6,19.8,-3.6,-4.4,nt,1.4,nt
O=C(c1cc2cc3ccc(Cl)cc3nc2o1)N1CCCCCC1,nt,62.3*,9.1,nt,-7.7,nt,41.1*
Cc1cc(SCC(=O)N2c3ccccc3NC(=O)CC2C)nc2ccccc12 (centres undefined),-10.1,-5.3,-5.7,-8.3,nt,-3.1,nt
O=c1oc(-c2ccccc2F)nc2scc(-c3ccccc3)c12,4.8,85.6*,-3.5,-4.6,10.0,2.1,36.5*
C[C@H]1[C@@H](OC(=O)Oc2ccc([N+](=O)[O-])cc2)CC[C@@]23CCCN2C(=O)CCC[C@@H]13,-4.6,nt,nt,nt,nt,-5.5,nt
CC1CCN(C(=O)c2[nH]cnc2C(=O)Nc2ccc(Cl)cc2)CC1,1.9,53.7*,4.8,-11.0,5.0,-2.6,49.2
C=CCN(CC=C)S(=O)(=O)c1ccc(NC(=S)NC(=O)/C=C/c2ccccc2)cc1,14.3,56.8*,-16.9,-3.7,-7.4,0.9,10.1
CC(C)(C)NC(=O)NC(=O)COC(=O)C1CCN(S(=O)(=O)c2cccs2)CC1,0.6,52.6*,14.3,-2.9,21.9,-3.8,46.2*
O=C(NC1CCCCCC1)c1ccc(Br)o1,-0.5,-2.7,-4.0,-3.0,0.6,-3.6,nt
CC(C)C[C@H](NC(=O)c1nc[nH]c1C(=O)NC1CCNCC1)C(=O)OC(C)(C)C,4.4,-11.6,10.0,-13.1,8.6,1.6,nt
O=C1CCCN1c1ccc(S(=O)(=O)NCCc2ccc(Cl)cc2)cc1,nt,1.6,-3.1,-8.6,3.5,nt,nt
COc1cccc(C(C(=O)NCc2ccccc2)N2CCN(c3cccc(C)c3C)CC2)c1OC (centres undefined),-5.3,nt,-20.0,-14.7,nt,2.0,nt
O=C(c1ccc(CS(=O)Cc2ccc(Cl)cc2)o1)N1CCN(C2CCCCC2)CC1 (centres undefined),-18.8,-4.7,5.5,-5.5,nt,-0.5,nt
CC(NC(=O)c1ccc([N+](=O)[O-])cc1Cl)C1CC2CCC1C2 (centres undefined),12.5,57.2*,14.7,-3.8,2.2,3.8,65.9*

# Assay outcomes (PubChem)
